# In the library only some 2.3% were active in any assay of this set; here they are far more common.
# PDI turbidity = blocks human protein disulfide isomerase activity. P07237. PDI insulin aggregation turbidity, A650, 90 min. inhibition, % at 10 µM. actives 0.052% (n = 350,000). AID 588391;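 active = mean inhibition across replicates of 30% or more, whatever share of single replicates reach that level; inconclusive = mean inhibition below 30% while every single replicate reaches 30%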
# Target sequence (P07237 whole entry, looked up): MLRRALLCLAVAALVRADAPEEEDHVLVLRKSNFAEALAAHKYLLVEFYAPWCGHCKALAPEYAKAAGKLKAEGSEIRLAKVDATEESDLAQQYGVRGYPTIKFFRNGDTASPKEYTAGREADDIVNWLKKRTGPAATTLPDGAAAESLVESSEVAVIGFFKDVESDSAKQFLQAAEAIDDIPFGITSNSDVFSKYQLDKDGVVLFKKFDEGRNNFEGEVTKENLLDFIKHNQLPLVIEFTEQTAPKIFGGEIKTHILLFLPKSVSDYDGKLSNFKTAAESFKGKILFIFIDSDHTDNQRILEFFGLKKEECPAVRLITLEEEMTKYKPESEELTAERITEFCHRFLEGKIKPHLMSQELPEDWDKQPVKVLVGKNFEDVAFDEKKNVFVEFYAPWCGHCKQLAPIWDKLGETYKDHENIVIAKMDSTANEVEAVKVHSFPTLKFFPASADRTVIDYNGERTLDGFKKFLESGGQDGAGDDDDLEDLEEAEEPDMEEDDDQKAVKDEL
# Cneo AK release = causes C. neoformans cell lysis | adenylate kinase release luminescence, 4 h; normalised: neutral wells 0, clomiphene wells 100 | lysis activity, % at 15 µM | actives 0.2% (n = 360,000) | AID 651654;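 active = mean lysis activity across replicates of at least 80%, whatever share of replicates individually reach that level; inactive = mean lysis activity below 80%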
#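 Material: C. neoformans cells | Amount: Yeast cell density of 5 × 10^6 cells/mL | Medium: Fresh YPD growth medium | Dosing: Single dose | Times: Static 4 h at 37 °C with compound, 1 h detection | Detection: AK luminescence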
# F508del corr = CFTR F508del correction in bronchial cells; actives 0.36% (n = 350,000); CFBE cells, YFP halide quenching; stimulated with forskolin plus potentiator P3; % fluorescence drop versus neutral controls; AID 720511; activity (quench increase), % at 7.58 µM;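 active = mean added fluorescence quench of at least 8% versus neutral control, with both replicates also reaching 8%; inconclusive = only one of the mean or replicate conditions met; inactive = mean below 8% and not both replicates reaching 8%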;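 also: cells transiently co-express mutant CFTR-F508del with the halide-sensitive YFP; corrector assay measuring rescue of mutant channel to the surface after 24 h compound exposure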
# C2C12 statin = suppressors of simvastatin-induced myotoxicity in C2C12 myotubes. ATP luminescence, 48 h; scaled: DMSO 0, geranylgeraniol control 100. rescue of ATP level, % at 7.49 µM. AID 602340. actives 0.78% (n = 330,000);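 active = mean ATP rescue above about 67%, or every replicate alone reaching that limit, limit read from the data, passing the limit was not always enough; inconclusive = no clear call, values can overlap the other calls; inactive = mean under the limit and some replicate under it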;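 also: myotubes were challenged with 10 µM simvastatin during compound exposure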
# DENV2 CPE = inhibitors of DENV2 cytopathic effect | AID 651640 | CPE inhibition, % at 9.99 µM | DENV2-infected cells, cytopathic effect rescue, plate reader | actives 1.7% (n = 350,000); in the data active = CPE inhibition above about 20%, passing the limit was not always enough; inconclusive = no clear call, values can overlap the other calls; tested in BHK-21 cells;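 also: 0% = median of neutral control wells and 100% = median of positive control wells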
# ERp5 inh = ERp5 (human) disulfide isomerase inhibition. inhibition, % at 9.99 µM. Q15084. ERp5 insulin aggregation, absorbance 650 nm, 90 min. AID 651711. actives 0.05% (n = 350,000);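 active = mean replicate inhibition above about 25%, with every replicate also reaching it, limit read from the data, passing the limit was not always enough; inconclusive = only one of those two criteria met; inactive = neither criterion met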
# Numbers without * were called inactive; ? = inconclusive; . = no result given; ! = a repeat was not active.
SMILES,PDI turbidity,Cneo AK release,F508del corr,C2C12 statin,DENV2 CPE,ERp5 inh
Cc1ccc(SCC(=O)OC(C)C(=O)NCc2ccccc2)cc1 (stereo not drawn),-7,1,-1,3,64*,9
COc1cc(/C=C2\SC(=S)N(NC(=O)c3ccccc3OC)C2=O)ccc1O,-2,-1,-2,1,4,-1
C[C@@H]1CCCCO[C@H](CN(C)C(=O)Nc2ccc(C(F)(F)F)cc2)[C@H](C)CN([C@@H](C)CO)C(=O)c2cc(NC(=O)Nc3ccc(C(F)(F)F)cc3)ccc2O1,.,4,-1,.,30*,.
O[Si](CCCN1CCCCC1)(c1ccc(F)cc1)C1CCCCC1 (stereo not drawn),-1,1,8.8*,-22,1,4
COc1ccc(NC(=O)N(C)C[C@@H]2Oc3c(NC(=O)C4CC4)cccc3C(=O)N([C@@H](C)CO)C[C@H]2C)cc1,.,4,2,4,-2,4
COc1ccc(S(=O)(=O)Nc2ccc3c(c2)C(=O)N([C@H](C)CO)C[C@@H](C)[C@H](CN(C)C(=O)Nc2c(C)noc2C)O3)cc1,.,-3,-2,.,11,1
COc1ccc(Br)cc1-c1noc(-c2ccncc2)n1,-16,-2,.,0,.,.
Cc1noc(C)c1S(=O)(=O)Nc1ccc2c(c1)C(=O)N([C@@H](C)CO)C[C@@H](C)[C@@H](CN(C)C(=O)Nc1ccccc1)OCCCC[C@H](C)O2,.,-6,4,.,5,-3
CS(=O)(=O)N(CC(=O)NN=C1CCCCCC1)c1ccc(Oc2ccccc2)cc1,4,0,5,0,1,-2
COc1ccc(S(=O)(=O)N(C)C[C@@H]2Oc3ccc(NC(=O)c4ccncc4)cc3C(=O)N([C@@H](C)CO)C[C@@H]2C)cc1,.,5,-2,-3,16,17
COc1cc(C(=O)c2ccc3c(c2)OCO3)cc(OC)c1OC,-4,-2,2,-24,-4,?
COc1cccc([C@@H]2CC=C(C(=O)O)[C@H](c3ccc(C)cc3)N2S(=O)(=O)c2ccc(C)cc2)c1,5,4,4,-2,-5,4
COc1cccc(NC(=O)CN(C)C(=O)CCCc2nc3ccccc3s2)c1,-7,0,4,-13,25*,4
COc1ccc(NC(=O)N[C@@H]2CC[C@H](CCNC(=O)CCN3CCCCC3)O[C@@H]2CO)cc1,.,-14,0,-6,2,0
C[C@H]1CN([C@@H](C)CO)S(=O)(=O)c2ccc(C#CC3CCCC3)cc2O[C@@H]1CN(C)C,.,6,2,-91,-6,3
CCO[C@H]1OC(C(=O)N2CCOCC2)=C[C@@H](c2cn(C(C)=O)c3ccccc23)[C@@H]1CCCO,0,6,1,-9,27*!,3
Cc1noc(C)c1NC(=O)N(C)C[C@H]1Oc2ncc(C#CC(C)C)cc2C(=O)N([C@@H](C)CO)C[C@H]1C,.,-3,-1,-1,53*,1
CCOC(=O)c1cncc(NC(=O)c2ccccc2)c1,-6,-3,.,95*,.,.
Oc1ccccc1C=NCCN=Cc1ccccc1O,1,.,-3,5,-4,4
C[C@@H]1CN([C@@H](C)CO)C(=O)c2cc(NS(=O)(=O)c3cccs3)ccc2O[C@@H](C)CCCCO[C@@H]1CN(C)C,.,-5,-2,.,20*,10
COc1cccc(NC(=S)NC(=O)Cc2ccc(Cl)cc2)c1,16,83*,-1,-3,-5,-2
O=C(CNS(=O)(=O)c1ccc(Br)s1)N1CCN(c2ncccn2)CC1,-7,-5,.,150*,.,.
CCC(=O)N1C[C@@H](O)COC[C@H]2O[C@@H](CC(=O)N3CCCCC3)CC[C@@H]21,.,-3,-4,-14,1,1
Cc1csc2sc(-c3ccnc(SCC(=O)NCc4ccccc4)n3)c(C)c12,1,-4,16*,.,-1,-3
C[C@H]1CN([C@@H](C)CO)S(=O)(=O)c2ccc(C#CC3CCCCC3)cc2O[C@H]1CN(C)Cc1cccnc1,.,-4,9.9*,-32,8,6
SMILES,PDI turbidity,Cneo AK release,F508del corr,C2C12 statin,DENV2 CPE,ERp5 inh
C[C@@H]1CN([C@@H](C)CO)C(=O)Cc2cc(NC(=O)C3CCCCC3)ccc2O[C@H]1CN(C)Cc1ccc(Cl)c(Cl)c1,.,1,2,64,7,-7
COCCNC(=O)[C@H]1[C@H](CO)[C@H]2Cn3c(cccc3=O)[C@@H]1N2Cc1cc(F)ccc1F,.,2,-5,-2,40*,-6
Cc1nc(C(F)(F)F)ccc1C(=O)N1CCC1(C)C(=O)NS(C)(=O)=O (stereo not drawn),0,-2,-1,1,-2,-10
O=C(NCC1CCCO1)c1ccc(Cl)c(F)c1F (stereo not drawn),-6,0,.,84*,.,.
CO[C@@H]1CN(C)C(=O)c2cc(NC(C)=O)ccc2OC[C@@H](C)N(Cc2ccccn2)C[C@@H]1C,.,-2,3,-10,-13,-7
CNc1nc(N)c([N+](=O)[O-])c(NCc2ccccc2)n1,-2,-1,.,.,76*,7
COc1ccc(Br)c(-c2nnc(CS(=O)(=O)c3ccccc3)o2)c1,-8,1,1,3,9,0
O=C(c1cccc(F)c1)N1CCCCN2[C@H](CO)[C@@H](c3ccc(-c4ccncc4)cc3)[C@H]2C1,.,-1,6,.,-4,0
COC(=O)[C@@]1(Cc2ccccc2)[C@H]2C(=O)N(Cc3ccccc3)C(=O)[C@H]2[C@H]2CN=C(SCc3ccc(Cl)cc3)N21,-2,3,-1,-13,85*,5
CCC(=O)Nc1ccc2c(c1)OC[C@H](C)N(C(C)=O)C[C@@H](C)[C@H](OC)CN(C)C2=O,.,.,-5,.,-12,-3
CC(C)NC(=O)N(C)C[C@H]1Oc2ccc(NC(=O)Cc3ccccc3)cc2C(=O)N([C@H](C)CO)C[C@@H]1C,1,12,2,6,52*!,1
Cc1cc2c(s1)Nc1ccccc1N=C2N1CCN(C)CC1,-5,1,9.4*,-1,-7,2
CNC(=O)C[C@@H]1CC[C@H]2[C@@H](COC[C@@H](O)CN2S(=O)(=O)c2ccc(Oc3ccccc3)cc2)O1,.,3,1,5,-5,1
CCCc1c(C(=O)Nc2cc(C(C)(C)C)on2)cnn1-c1ccccc1,-5,.,0,-12,29*,0
